Measured values published in ChEMBL document CHEMBL1275586, “Phenotypic susceptibility to bevirimat in isolates from HIV-1-infected patients without prior exposure to bevirimat” (Antimicrob Agents Chemother, 2010).

Experiments:
[1] = system: Human immunodeficiency virus 1; experiment: Antiviral activity against Human immunodeficiency virus 1 isolate 3 harboring Gag-capsid I138L, A146P, I147L, V159I, S176A, V215L, H219Q/H, T242N, G248A, T280V, A340G and G357S mutant gene and protease L10I, T31S/T, V32I, M36I/M, S37C, R41K, M46I, F53L, I54V, R57K, L63P, I64V, A71V, V82A and L90M mutant gene infected in human MT-2 cells by XTT-assay relative to wild-type; type: functional, MT2
Method in brief: (§1)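 Patient Gag-protease (SfoI-XmaI) fragments were ligated into the pXXLAI backbone, with colonies pooled to keep quasispecies. Virus came from 293T transfection, harvested at 2 days. MT-2 infection at 37°C used an input giving XTT signal-to-noise of 2.5–4.0 (≈MOI 0.001). Cells at ≈17,000/well with drug dilutions, 5 days, 37°C; XTT 1 h, A450–650. EC50 from % cell death; fold change vs wild-type LAI.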

[2] = system: Human immunodeficiency virus 1; experiment: Antiviral activity against Human immunodeficiency virus 1 isolate 20 harboring Gag-capsid I138L, V215L, V218P, H219Q, M228I, E230D, G248T, T280A, E312D, A340G and G357S mutant gene and protease L10F, A22V, D30N, S37N, K45R, I54L, I62V, L63P, A71V, V77I, I84V, N88D and Q92K mutant gene infected in human MT-2 cells by XTT-assay relative to wild-type; type: functional, MT2; method in brief: as §1
[3] = system: Human immunodeficiency virus 1; experiment: Antiviral activity against Human immunodeficiency virus 1 isolate 36 harboring Gag-capsid I138L, A146P, S165N/S, E207D, V215L and E312D mutant gene and protease K14R/K, I15V, E35D, S37D, R57K/R and L63P mutant gene infected in human MT-2 cells by XTT-assay relative to wild-type; type: functional, MT2; method in brief: as §1
[4] = system: Human immunodeficiency virus 1; experiment: Antiviral activity against Human immunodeficiency virus 1 isolate 5 harboring Gag-capsid I138M, V159I, T280V and S310T mutant gene and protease I13V, D30N, L33I, E35D, M36I, S37N, M46I/L, I54V, I62V, L63P, I66M/I, A71N/T, I72T/I, V82L/V, N88D, L90M and I93L/I mutant gene infected in human MT-2 cells by XTT-assay relative to wild-type; type: functional, MT2; method in brief: as §1
[5] = system: Human immunodeficiency virus 1; experiment: Antiviral activity against Human immunodeficiency virus 1 isolate 22 harboring Gag-capsid V215L, H219Q, I223V, N252S, P255A, L268M and A340G mutant gene and Protease L19I, E35D, M36I, S37N, L63P, V77I and I93L mutant gene infected in human MT-2 cells by XTT-assay relative to wild-type; type: functional, MT2; method in brief: as §1
[6] = system: Human immunodeficiency virus 1; experiment: Antiviral activity against Human immunodeficiency virus 1 isolate 8 harboring Gag-capsid V215T mutant gene and protease L10I, L24I, L33F, S37N, R41K, I54V, D60E, I62V, L63P, A71V, V77I, V82A and I84V mutant gene infected in human MT-2 cells by XTT-assay relative to wild-type; type: functional, MT2; method in brief: as §1
[7] = system: Human immunodeficiency virus 1; experiment: Antiviral activity against Human immunodeficiency virus 1 isolate 9 harboring Gag-capsid I138L, A146S, I147L, V215L, N252H, T280A, A340G and E345D mutant gene and protease L10I, I13V, K20M, L33V, M36I, S37N, I54V, R57K, I62V, L63P, I66L, A71V, G73S, P79A, I84V and L90M mutant gene infected in human MT-2 cells by XTT-assay relative to wild-type; type: functional, MT2; method in brief: as §1
[8] = system: Human immunodeficiency virus 1; experiment: Antiviral activity against Human immunodeficiency virus 1 isolate 39 harboring Gag-capsid A146P, I147L, V215L, M228I, G248A, R286K, A326S, G357S and V362I mutant gene and protease K14R, E35D, M36I, S37N, R41K, K45R, D60E, I62V and I64V mutant gene infected in human MT-2 cells by XTT-assay relative to wild-type; type: functional, MT2; method in brief: as §1
[9] = system: Human immunodeficiency virus 1; experiment: Antiviral activity against Human immunodeficiency virus 1 isolate 33 harboring Gag-capsid I138L, V215L, V218P, H219Q, I223V, M228I, G248T, N252S, N253T, I256M, E312D and A326S mutant gene and protease T12S/T, I13V/I, I15V, L19I, S37T, L63V/A/P/L and I72V/I mutant gene infected in human MT-2 cells by XTT-assay relative to wild-type; type: functional, MT2; method in brief: as §1
[10] = system: Human immunodeficiency virus 1; experiment: Antiviral activity against Human immunodeficiency virus 1 isolate 7 harboring Gag-capsid I138L, I147L, S173A, V215L, I223V, T242N, G248A, N252A, I126T, T280V and E312D mutant gene and protease K20R, M36I, R41K, M46I, L63Q, I64V, P79S, V82F and L90M mutant gene infected in human MT-2 cells by XTT-assay relative to wild-type; type: functional, MT2; method in brief: as §1
[11] = system: Human immunodeficiency virus 1; experiment: Antiviral activity against Human immunodeficiency virus 1 isolate 4 harboring Gag-capsid A146P, V159I, V215L, I223G/V, P255A, E312D and G357S mutant gene and protease L10R, S37N, M46L, I62V, L63P, A71V, V82T, L90M and I93L mutant gene infected in human MT-2 cells by XTT-assay relative to wild-type; type: functional, MT2; method in brief: as §1
[12] = system: Human immunodeficiency virus 1; experiment: Antiviral activity against Human immunodeficiency virus 1 isolates harboring Gag-SP-1 V370A mutant gene relative to wild-type; type: functional
Method in brief: (§2)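 Site-directed mutants were made by two-round overlap PCR into the pXXLAI (HIV-1 LAI) backbone from an individual clone, then transfected into 293T cells, with supernatant harvested at 2 days. MT-2 cells were infected at an input giving an XTT signal-to-noise of 2.5–4.0, plated at ≈17,000 cells/well with drug dilutions, and read by XTT after 5 days. EC50 from % cell death; fold change vs wild-type LAI.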

[13] = system: Human immunodeficiency virus 1; experiment: Antiviral activity against Human immunodeficiency virus 1 isolate 37 harboring Gag-capsid G357S mutant gene and Gag-SP1 I376V mutant gene infected in human MT-2 cells by XTT assay relative to wild-type; type: functional, MT2; method in brief: as §1
[14] = system: Human immunodeficiency virus 1; experiment: Antiviral activity against antiretroviral-pretreated Human immunodeficiency virus 1 isolate 12 harboring Gag-capsid G357S and V362I mutant gene infected in human MT-2 cells by XTT assay relative to wild-type; type: functional, MT2
Method in brief: (§3)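 Patient-derived Gag fragments were pooled as bacterial colonies to keep quasispecies diversity and ligated into the pXXLAI (HIV-1 LAI) backbone. Virus was made by transfecting 293T cells and harvesting supernatant 2 days later. MT-2 cells were infected at 37°C with an inoculum titrated to give an XTT signal-to-noise of 2.5–4.0. Cells were plated into drug dilutions, incubated 5 days at 37°C, and read by XTT absorbance (450−650 nm). EC50 was taken from percent cell death and expressed as fold change versus wild-type LAI.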

[15] = system: Human immunodeficiency virus 1; experiment: Antiviral activity against antiretroviral-pretreated PI-resistant Human immunodeficiency virus 1 isolate 1 harboring Gag-Sp-1 S368C, V370A and A374N mutant gene deletion at T371 in Gag-SP-1 infected in human MT-2 cells by XTT assay relative to wild-type; type: functional, MT2; method in brief: as §3
[16] = system: Human immunodeficiency virus 1; experiment: Antiviral activity against Human immunodeficiency virus 1 isolate 32 harboring Gag-SP1 V370I and N372G mutant gene infected in human MT-2 cells by XTT assay relative to wild-type; type: functional, MT2; method in brief: as §1
[17] = system: Human immunodeficiency virus 1; experiment: Antiviral activity against Human immunodeficiency virus 1 isolate 1 harboring Gag-SP-1 S368, V370 and deletion at T371 in Gag-SP-1 mutant infected in human MT-2 cells by XTT-assay relative to wild-type; type: functional, MT2; method in brief: as §1
[18] = system: Human immunodeficiency virus 1; experiment: Antiviral activity against Human immunodeficiency virus 1 isolate 8 harboring Gag-SP1 V362I mutant infected in human MT-2 cells by XTT-assay relative to wild-type; type: functional, MT2; method in brief: as §1
[19] = system: Human immunodeficiency virus 1; experiment: Antiviral activity against antiretroviral-pretreated PI-resistant Human immunodeficiency virus 1 isolate 9 harboring Gag-SP1 T375N and I376V mutant gene infected in human MT-2 cells by XTT assay relative to wild-type; type: functional, MT2; method in brief: as §3
[20] = system: Human immunodeficiency virus 1; experiment: Antiviral activity against Human immunodeficiency virus 1 isolate 6 harboring Gag-SP-1 V370, S373 and A374 mutant infected in human MT-2 cells by XTT-assay relative to wild-type; type: functional, MT2; method in brief: as §1
[21] = system: Human immunodeficiency virus 1; experiment: Antiviral activity against Human immunodeficiency virus 1 isolates harboring deletion at T371 in Gag-SP-1 relative to wild-type; type: functional; method in brief: as §2

Structure (SMILES)	fold change (FC) [1]	fold change (FC) [2]	fold change (FC) [3]	fold change (FC) [4]	fold change (FC) [5]	fold change (FC) [6]	fold change (FC) [7]	fold change (FC) [8]	fold change (FC) [9]	fold change (FC) [10]	further results
COC(=O)N[C@H](C(=O)N[C@@H](Cc1ccccc1)[C@@H](O)CN(Cc1ccc(-c2ccccn2)cc1)NC(=O)[C@@H](NC(=O)OC)C(C)(C)C)C(C)(C)C [ATAZANAVIR]	15.1	51.9	1.3	63.2	1.3	29	44.4	1.4	1.8	1	
C=C(C)[C@@H]1CC[C@]2(C(=O)O)CC[C@]3(C)[C@H](CC[C@@H]4[C@@]5(C)CC[C@H](OC(=O)CC(C)(C)C(=O)O)C(C)(C)[C@@H]5CC[C@]43C)[C@@H]12 [BEVIRIMAT]											fold change (FC) [11]: >100; fold change (FC) [12]: >151.4; fold change (FC) [13]: 4.6; fold change (FC) [14]: >100; fold change (FC) [15]: >100; fold change (FC) [16]: 0.9; fold change (FC) [17]: 0.6; fold change (FC) [18]: >100; fold change (FC) [19]: 4.7; fold change (FC) [20]: 0.4; fold change (FC) [21]: 52.2
Cc1cccc(C)c1OCC(=O)N[C@@H](Cc1ccccc1)[C@@H](O)C[C@H](Cc1ccccc1)NC(=O)[C@H](C(C)C)N1CCCNC1=O [LOPINAVIR]	13	13.3	1.1	12.1	0.9	28.7	16.5	0.8	1.6	4.1	
